One block for each molecule: values may come before it.
Legend:
[1] = molecular target: T1, C5a anaphylatoxin chemotactic receptor 1 (Homo sapiens, UniProt P21730); assay: Antagonist activity at human C5a receptor in U937 cells assessed as inhibition of anaphylatoxin-induced intracellular calcium mobilization; format: functional, cell-based, U-937
T1 sequence (P21730 whole entry): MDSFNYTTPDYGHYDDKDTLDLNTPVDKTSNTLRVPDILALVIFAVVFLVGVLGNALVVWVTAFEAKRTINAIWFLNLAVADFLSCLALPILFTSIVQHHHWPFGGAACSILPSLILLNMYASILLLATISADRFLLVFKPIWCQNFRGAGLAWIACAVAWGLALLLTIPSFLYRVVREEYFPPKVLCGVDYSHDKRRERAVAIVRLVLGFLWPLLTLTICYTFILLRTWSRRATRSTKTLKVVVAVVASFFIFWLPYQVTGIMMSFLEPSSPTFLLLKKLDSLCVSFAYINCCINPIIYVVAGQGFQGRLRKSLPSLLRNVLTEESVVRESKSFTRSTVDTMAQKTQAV

[2] = molecular target: T1, C5a anaphylatoxin chemotactic receptor 1; assay: Displacement of [125I]C5a from human C5a receptor in U937 cells; format: cell-based, U-937
[3] = Oral bioavailability in rat at 10 mg/kg; format: ADME, organism-based; conditions: in vivo
In short: (§1)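 Rat pharmacokinetics with single doses: oral at 10 mg/kg and intravenous at 2 mg/kg, n = 4. Cmax and half-life were taken from the oral arm, and bioavailability from comparison of the oral and intravenous exposures.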

[4] = Metabolic stability in human liver microsomes after 10 mins; format: ADME, Microsome; conditions: read-out: Stability
[5] = Clearance in rat at 2 mg/kg, iv; conditions: in vivo
[6] = Cmax in rat at 10 mg/kg, po; format: ADME, organism-based; design: dose 10 mg/kg, route oral; conditions: in vivo; in short: as §1
[7] = Metabolic stability in human liver microsomes; format: ADME, Microsome
[8] = Half life in rat at 10 mg/kg, po; format: ADME, organism-based; design: dose 10 mg/kg, route oral; conditions: in vivo; in short: as §1

SMILES: CCNC1CCCc2nc(-c3c(CC)cccc3CC)cc(OC)c21 (stereo unspecified)
IC50 [1]: > 10 µM

SMILES: CCc1cccc(CC)c1-c1cc(OC)c2c(n1)CCCC2N(C)c1cccc2cc(OC)ccc12 (stereo unspecified)
IC50 [1]: 0.18 µM

SMILES: CCc1cccc(CC)c1-c1cc(OC)c2c(n1)CCCC2N1CCc2ccc(OC)cc2C1 (stereo unspecified)
IC50 [1]: > 10 µM

SMILES: CCc1cccc(CC)c1-c1cc(OC)c2c(n1)CCCC2N(C)c1ccc2ccccc2c1 (stereo unspecified)
IC50 [1]: > 10 µM

SMILES: CCc1cccc(CC)c1-c1cc(OC)c2c(n1)CCCC2N[C@@H]1CCCc2ccccc21 (stereo in doubt; 40)
IC50 [1]: 1.9 µM

SMILES: CCc1cccc(CC)c1-c1cc(OC)c2c(n1)CCCC2N1CCc2ccc(C(F)(F)F)cc2C1 (stereo unspecified)
IC50 [1]: > 10 µM

SMILES: CCN(c1cccc2ccccc12)C1CCCc2nc(-c3ccccc3C(C)C)cc(OC)c21 (stereo unspecified)
IC50 [1]: 1.7 µM

SMILES: CCN(c1cccc2ccccc12)C1CCCc2nc(-c3ccccc3-c3ccccc3)cc(OC)c21 (stereo unspecified)
IC50 [1]: > 10 µM

SMILES: CCc1cccc(CC)c1-c1cc(OC)c2c(n1)CCCC2N[C@H]1CCCc2ccccc21 (stereo in doubt; 38)
IC50 [1]: 0.82 µM

SMILES: CCc1cccc(CC)c1-c1cc(OC)c2c(n1)CCCC2N[C@H]1CCCc2ccccc21 (stereo in doubt; 39)
IC50 [1]: 5.5 µM

SMILES: CCc1cccc(CC)c1-c1cc(OC)c2c(n1)CCCC2N(C)c1cccc2c(OC)cccc12 (stereo unspecified)
IC50 [1]: > 10 µM

SMILES: CCc1cccc(CC)c1-c1cc(Cl)c2c(n1)CCCC2N(CC)c1cccc2ccccc12 (stereo unspecified)
IC50 [1]: 2 µM

SMILES: CCc1cccc(CC)c1-c1cc(CC)c2c(n1)CCCC2N(C)Cc1cccc2ccccc12 (stereo unspecified)
IC50 [1]: > 10 µM

SMILES: CCc1cccc(CC)c1-c1cc(OC)c2c(n1)CCCC2N1CCc2cc(OC)c(OC)cc2C1 (stereo unspecified)
IC50 [1]: > 10 µM

SMILES: CCN(c1cccc2ccccc12)C1CCCc2nc(Cl)cc(OC)c21 (stereo unspecified)
IC50 [1]: > 10 µM

SMILES: CCN(c1cccc2ccccc12)C1CCCc2nc(-c3c(OC)cccc3OC)cc(OC)c21 (stereo unspecified)
IC50 [1]: 1.8 µM
Ki [2]: 1.2 µM

SMILES: CCN(c1cccc2ccccc12)C1CCCc2nc(-c3ccccc3)cc(OC)c21 (stereo unspecified)
IC50 [1]: > 10 µM

bioavailability [3]: 59%
remaining at 10 min [4]: 88%
clearance [5]: 31 mL/min/kg
Cmax [6]: 1300 nM
half-life [7]: 0.9 h
half-life [8]: 1.8 h
SMILES: CCc1cccc(CC)c1-c1cc(OC)c2c(n1)CCCC2N(CC)c1cccc2ccccc12 (stereo in doubt; 27)

SMILES: CCN(c1cccc2ccccc12)C1CCCc2nc(-c3cccnc3)cc(OC)c21 (stereo unspecified)
IC50 [1]: > 10 µM

SMILES: CCc1cccc(CC)c1-c1cc(CC)c2c(n1)CCCC2N(CC)Cc1ccccc1 (stereo unspecified)
IC50 [1]: > 10 µM

SMILES: CCc1cccc(CC)c1-c1ccc2c(n1)CCCC2N(CC)c1cccc2ccccc12 (stereo unspecified)
IC50 [1]: > 10 µM

SMILES: CCN(c1cccc2ccccc12)C1CCCc2nc(-c3c(C)cccc3C)cc(OC)c21 (stereo unspecified)
IC50 [1]: 0.13 µM

SMILES: CCc1cccc(CC)c1-c1cc(OC)c2c(n1)CCCC2N(CCO)c1cccc2ccccc12 (stereo unspecified)
IC50 [1]: 0.19 µM
Ki [2]: 0.18 µM

SMILES: CCc1cccc(CC)c1-c1cc(OC)c2c(n1)CCCC2N[C@@H]1CCCc2ccccc21 (stereo in doubt; 41)
IC50 [1]: 8.1 µM

SMILES: CCc1cccc(CC)c1-c1cc(OC)c2c(n1)CCCC2N1CCc2cccc(C(F)(F)F)c2C1 (stereo unspecified)
IC50 [1]: 0.27 µM

SMILES: CCN(c1cccc2ccccc12)C1CCCc2nc(-c3ccc4c(c3)OCO4)cc(OC)c21 (stereo unspecified)
IC50 [1]: > 10 µM

SMILES: CCc1cccc(CC)c1-c1cc(OC)c2c(n1)CCCC2N1CCc2c(cccc2C(F)(F)F)C1 (stereo unspecified)
IC50 [1]: > 10 µM

SMILES: CCc1cccc(CC)c1-c1cc(OC)c2c(n1)CCCC2Nc1cccc2ccccc12 (stereo unspecified)
IC50 [1]: > 10 µM

SMILES: CCc1cccc(CC)c1-c1cc(OC)c2c(n1)CCCC2N1CCc2ccccc2C1 (stereo unspecified)
IC50 [1]: 1.1 µM

SMILES: CCc1cccc(CC)c1-c1cc(OC)c2c(n1)CCCC2N(C)c1c(C)ccc2ccccc12 (stereo unspecified)
IC50 [1]: 1.5 µM

SMILES: CCc1cccc(CC)c1-c1cc(OC)c2c(n1)CCCC2N(CC)c1cccc2c1CCCC2 (stereo unspecified)
IC50 [1]: 0.22 µM

SMILES: CCc1cccc(CC)c1-c1cc(OC)c2c(n1)CCCC2N(C)c1cccc2ccccc12 (stereo unspecified)
IC50 [1]: 0.17 µM

SMILES: CCc1ccccc1-c1cc(OC)c2c(n1)CCCC2N(CC)c1cccc2ccccc12 (stereo unspecified)
IC50 [1]: 0.65 µM

SMILES: CCN(c1cccc2ccccc12)C1CCCc2nc(-c3ccsc3)cc(OC)c21 (stereo unspecified)
IC50 [1]: > 10 µM
